Assay results reported in ChEMBL document CHEMBL3112482, “Nonclassical antifolates, part 5. Benzodiazepine analogs as a new class of DHFR inhibitors: synthesis, antitumor testing and molecular modeling study” (Eur J Med Chem, 2014).

Legend:
Type in all cases: functional
NCI-H460 = experiment: Growth inhibition of human NCI-H460 cells at 10 uM after 48 hrs; conditions: NCI-H460, 48 h, read-out: GI
How it was run: (§1)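 Single-dose primary screen in the NCI 60 human tumour cell line panel, run at the NCI facility. The panel covers nine subpanels: leukaemia, non-small cell lung, colon, CNS, melanoma, ovarian, renal, prostate and breast. Read-out was percent growth of treated cells, shown as a mean graph and reported as percent growth inhibition.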

HOP-62 = experiment: Growth inhibition of human HOP62 cells at 10 uM after 48 hrs; conditions: HOP-62, 48 h, read-out: GI; how it was run: as §1
U-251 = experiment: Growth inhibition of human U251 cells at 10 uM after 48 hrs; conditions: U-251, 48 h, read-out: GI
How it was run: (§2)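 NCI 60-cell-line disease-oriented human tumor panel, single-dose primary screen at 10 µM. Data given as mean-graph percent growth of treated cells, reported as percent growth inhibition (GI %).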

HCT-15 = experiment: Growth inhibition of human HCT15 cells at 10 uM after 48 hrs; conditions: HCT-15, 48 h, read-out: GI; how it was run: as §1
NCI-H226 = experiment: Growth inhibition of human NCI-H226 cells at 10 uM after 48 hrs; conditions: NCI-H226, 48 h, read-out: GI; how it was run: as §1
IGROV-1 = experiment: Growth inhibition of human IGROV1 cells at 10 uM after 48 hrs; conditions: IGROV-1, 48 h, read-out: GI; how it was run: as §1
A549 = experiment: Growth inhibition of human A549 cells at 10 uM after 48 hrs; conditions: A549, 48 h, read-out: GI; how it was run: as §1
UACC-62 = experiment: Growth inhibition of human UACC62 cells at 10 uM after 48 hrs; conditions: UACC-62, 48 h, read-out: GI; how it was run: as §2
786-0 = experiment: Growth inhibition of human 786-0 cells at 10 uM after 48 hrs; conditions: 786-0, 48 h, read-out: GI; how it was run: as §1
ACHN = experiment: Growth inhibition of human ACHN cells at 10 uM after 48 hrs; conditions: read-out: GI; how it was run: as §1
Malme-3M = experiment: Growth inhibition of human MALME-3M cells at 10 uM after 48 hrs; conditions: read-out: GI; how it was run: as §1
[1] = Cytotoxicity against human melanoma cells at 10 uM after 48 hrs; conditions: Melanoma cell; how it was run: as §1
[2] = Cytotoxicity against human leukemia cells at 10 uM after 48 hrs; conditions: Leukemia cell
SN12C = experiment: Growth inhibition of human SN12C cells at 10 uM after 48 hrs; conditions: read-out: GI; how it was run: as §2
[3] = Growth inhibition of human HOP92 cells at 10 uM after 48 hrs; conditions: HOP-92, 48 h, read-out: GI; how it was run: as §1
SK-MEL-5 = experiment: Growth inhibition of human SK-MEL-5 cells at 10 uM after 48 hrs; conditions: SK-MEL-5, 48 h, read-out: GI; how it was run: as §2
KM12 = experiment: Growth inhibition of human KM12 cells at 10 uM after 48 hrs; conditions: KM12, 48 h, read-out: GI; how it was run: as §1
BT-549 = experiment: Growth inhibition of human BT549 cells at 10 uM after 48 hrs; conditions: BT-549, 48 h, read-out: GI; how it was run: as §1
LOX IMVI = experiment: Growth inhibition of human LOXIMVI cells at 10 uM after 48 hrs; conditions: read-out: GI; how it was run: as §1
HT-29 = experiment: Growth inhibition of human HT-29 cells at 10 uM after 48 hrs; conditions: HT-29, 48 h, read-out: GI; how it was run: as §1
[4] = Cytotoxicity against human non-small cell lung cancer cells at 10 uM after 48 hrs; conditions: Cancer cell lines; how it was run: as §1
SF-295 = experiment: Growth inhibition of human SF295 cells at 10 uM after 48 hrs; conditions: SF-295, 48 h, read-out: GI; how it was run: as §2
HCT-116 = experiment: Growth inhibition of human HCT116 cells at 10 uM after 48 hrs; conditions: HCT-116, 48 h, read-out: GI; how it was run: as §1
[5] = Growth inhibition of human HCC2998 cells at 10 uM after 48 hrs; conditions: HCC 2998, 48 h, read-out: GI; how it was run: as §1
HL-60(TB) = experiment: Growth inhibition of human HL-60(TB) cells at 10 uM after 48 hrs; conditions: HL-60, 48 h, read-out: GI
How it was run: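 NCI 60-cell-line human tumour panel covering nine subpanels (leukaemia, non-small cell lung, colon, CNS, melanoma, ovarian, renal, prostate, breast), run at the NCI facility. Primary screen tested a single dose of each compound. Read-out was percent growth of treated cells versus untreated cells, reported from the mean graph as percentage growth inhibition.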

OVCAR-3 = experiment: Growth inhibition of human OVCAR3 cells at 10 uM after 48 hrs; conditions: OVCAR-3, 48 h, read-out: GI; how it was run: as §1
MDA-MB-468 = experiment: Growth inhibition of human MDA-MB-468 cells at 10 uM after 48 hrs; conditions: MDA-MB-468, 48 h, read-out: GI; how it was run: as §1
[6] = read-out: LC50 (the source's name)

**Q.** Which results are given for `COc1ccc(/C=C2\CCCc3c2nc(N)nc3-c2ccc(OC)c(OC)c2)cc1OC`?
**A.** inhibition of growth at 10 µM (NCI-H460): 35.4%; inhibition of growth at 10 µM (HOP-62): 43%; inhibition of growth at 10 µM (U-251): 62.2%; inhibition of growth at 10 µM (HCT-15): 64.1%; inhibition of growth at 10 µM (NCI-H226): 65.9%; inhibition of growth at 10 µM (IGROV-1): 42.9%; inhibition of growth at 10 µM (A549): 41.2%; inhibition of growth at 10 µM (UACC-62): 47.2%; inhibition of growth at 10 µM (786-0): < 30%; inhibition of growth at 10 µM (ACHN): 72.7%; inhibition of growth at 10 µM (Malme-3M): 47.5%; GI50 [1]: 5.5 µM; TGI [1]: 73.4 µM; CC50 [1, 6]: 95.6 µM; GI50 [2]: 2.1 µM; LC50 [2]: > 100 µM; TGI [2]: 65.1 µM; inhibition of growth at 10 µM (SN12C): 42.6%; inhibition of growth at 10 µM [3]: < 30%; inhibition of growth at 10 µM (SK-MEL-5): 60.3%; inhibition of growth at 10 µM (KM12): 67.9%; inhibition of growth at 10 µM (BT-549): 63.9%; inhibition of growth at 10 µM (LOX IMVI): 87.1%; inhibition of growth at 10 µM (HT-29): 75.8%; GI50 [4]: 22.1 µM; TGI [4]: 71.1 µM; CC50 [4, 6]: 94.3 µM; inhibition of growth at 10 µM (SF-295): < 30%; inhibition of growth at 10 µM (HCT-116): 92.1%; inhibition of growth at 10 µM [5]: < 30%; inhibition of growth at 10 µM (HL-60(TB)): 57.7%; inhibition of growth at 10 µM (OVCAR-3): 89.2%

**Q.** Which inhibition of growth at 10 µM (NCI-H460) does the source give for `COc1ccc(/C=C2\CCCc3c2nc(C)nc3-c2ccc(OC)cc2)cc1` here?
**A.** Its inhibition of growth at 10 µM is less than 30%.

**Q.** What about the inhibition of growth at 10 µM (HOP-62) of the same compound?
**A.** Its inhibition of growth at 10 µM is less than 30%.

**Q.** What about the inhibition of growth at 10 µM (U-251) of the same compound?
**A.** The inhibition of growth at 10 µM was less than 30%.

**Q.** And the inhibition of growth at 10 µM (HCT-15)?
**A.** Its inhibition of growth at 10 µM is less than 30%.

**Q.** What about the inhibition of growth at 10 µM (NCI-H226) of the same compound?
**A.** Its inhibition of growth at 10 µM is less than 30%.

**Q.** And the inhibition of growth at 10 µM (IGROV-1)?
**A.** The inhibition of growth at 10 µM was less than 30%.

**Q.** And the inhibition of growth at 10 µM (A549)?
**A.** Its inhibition of growth at 10 µM is less than 30%.

**Q.** What about the inhibition of growth at 10 µM (UACC-62) of the same compound?
**A.** The inhibition of growth at 10 µM was less than 30%.

**Q.** And the inhibition of growth at 10 µM (786-0)?
**A.** The inhibition of growth at 10 µM was less than 30%.

**Q.** And the inhibition of growth at 10 µM (ACHN)?
**A.** The inhibition of growth at 10 µM was less than 30%.

**Q.** What about the inhibition of growth at 10 µM (MDA-MB-468) of the same compound?
**A.** The inhibition of growth at 10 µM was less than 30%.

**Q.** And the inhibition of growth at 10 µM (Malme-3M)?
**A.** The inhibition of growth at 10 µM was less than 30%.

**Q.** And the inhibition of growth at 10 µM (SN12C)?
**A.** Its inhibition of growth at 10 µM is less than 30%.

**Q.** What about the inhibition of growth at 10 µM [3] of the same compound?
**A.** Its inhibition of growth at 10 µM is less than 30%.

**Q.** And the inhibition of growth at 10 µM (SK-MEL-5)?
**A.** Its inhibition of growth at 10 µM is less than 30%.

**Q.** What about the inhibition of growth at 10 µM (KM12) of the same compound?
**A.** The inhibition of growth at 10 µM was less than 30%.

**Q.** And the inhibition of growth at 10 µM (BT-549)?
**A.** Its inhibition of growth at 10 µM is less than 30%.

**Q.** And the inhibition of growth at 10 µM (LOX IMVI)?
**A.** The inhibition of growth at 10 µM was less than 30%.

**Q.** What about the inhibition of growth at 10 µM (HT-29) of the same compound?
**A.** Its inhibition of growth at 10 µM is less than 30%.

**Q.** And the inhibition of growth at 10 µM (SF-295)?
**A.** The inhibition of growth at 10 µM was less than 30%.

**Q.** What about the inhibition of growth at 10 µM (HCT-116) of the same compound?
**A.** Its inhibition of growth at 10 µM is less than 30%.

**Q.** And the inhibition of growth at 10 µM [5]?
**A.** Its inhibition of growth at 10 µM is less than 30%.

**Q.** And the inhibition of growth at 10 µM (HL-60(TB))?
**A.** Its inhibition of growth at 10 µM is less than 30%.

**Q.** What about the inhibition of growth at 10 µM (OVCAR-3) of the same compound?
**A.** Its inhibition of growth at 10 µM is less than 30%.
